Test results taken from ChEMBL document CHEMBL1123397, “Antiarrhythmic activity of 17 beta-aminoestratrienes. Comparison of 3-ols and 3-acetates with the corresponding 3-(3-amino-2-hydroxypropyl) ethers” (1986).
Values after ≈ are worked out from the molar mass of the structure shown.

Columns and labels:
Rattus norvegicus [1] = assay: Effect on heart rate before isoprenaline induced tachycardia in the anesthetized rat at 1 mg/kg dose; type: functional
How it was run: (§1)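 Same ligation protocol in anaesthetised male Wistar rats. Heart rate was taken from the lead II ECG at three points: just before i.v. drug or vehicle, 14 min after it (just before isoprenaline 10 μg/kg), and 1 min after isoprenaline. Pre vs post rates and isoprenaline responses vs controls were compared by Student's t test. Mean ± SEM of 7-12 observations.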

Rattus norvegicus [2] = assay: Effect on heart rate on 1 min post isoprenaline induced tachycardia in the anesthetized rat at 1 mg/kg dose.; type: functional
How it was run: (§2)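 Test drug or vehicle was given i.v., and isoprenaline (10 µg/kg) 14 min later. Heart rate was read from the lead II ECG just before drug, at 14 min (pre-isoprenaline) and 1 min after isoprenaline. Compared by Student's t test; 7–12 animals per group; mean ± SEM.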

Rattus norvegicus [3] = assay: Compound that antagonized arrhythmias evoked by coronary artery ligation in the rat was measured at 0.05 mg/kg dose; type: functional
How it was run: (§3)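 Male Wistar rats, anaesthetised and artificially ventilated, with left thoracotomy; silk suture under main left coronary artery. After stabilization, test drug or vehicle i.v.; 14 min later isoprenaline 10 μg/kg; 1 min after that the ligature was tightened and VF incidence recorded over 30 min. Carotid pressure and lead II ECG monitored continuously. 7-12 animals per group.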

Rattus norvegicus [4] = assay: Effect on heart rate after isoprenaline induced tachycardia in the anesthetized rat at 1 mg/kg dose; type: functional; how it was run: as §1
Rattus norvegicus [5] = species on record: Rattus norvegicus; assay: Maximum increase in heart rate evoked by isoprenaline.; type: functional; how it was run: as §2
Cavia porcellus [6] = species on record: Cavia porcellus; assay: Concentration required to reduce maximum following frequencu (MFF) of isolated guinea pig atria by 25%; type: functional
How it was run: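 Guinea pig left atria in an organ bath of Krebs solution at 35 °C, gassed with carbogen, electrically driven, isometric contractions recorded. Drugs added cumulatively; maximum following frequency determined 6 min after each concentration. Concentration reducing MFF by 25% (EC25) calculated from six preparations.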

Mus musculus = species on record: Mus musculus; assay: ED 50 value against aconitine-induced arrhythmias in mice; type: functional
How it was run: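 Anaesthetised mice were given test compound intraperitoneally, then aconitine intravenously to induce arrhythmia. At least three doses were tested in separate groups (n = 6-10). ED50 is the dose raising the arrhythmogenic aconitine dose 50% above the control requirement.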

Rattus norvegicus [7] = assay: Mean change in heart rate recorded 14 min after the administration of compound.; type: functional; how it was run: as §2
Cavia porcellus [8] = species on record: Cavia porcellus; assay: Compound was tested for antiarrhythmic activity (time taken to reach 90% repolarization) in guinea pig atria at 2(ug/mL) concentration; type: functional, Heart
How it was run: (§4)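 Guinea pig left atria pinned in a recording chamber, superfused with carbogen-gassed Krebs solution at 35 ± 0.5 °C and electrically stimulated. Transmembrane action potentials were recorded with conventional microelectrodes, giving RMP, AP height, APD50, APD90 and maximum rate of depolarization. Values are mean ± SEM from n cells across five preparations.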

Rattus norvegicus [9] = assay: Effect dose of compound that antagonized arrhythmias evoked by coronary artery ligation in the rat was measured at 0.05 mg/kg dose; type: functional; how it was run: as §3
Cavia porcellus [10] = species on record: Cavia porcellus; assay: Compound was tested for antiarrhythmic activity (time taken to reach 90% repolarization) in guinea pig atria at 4(ug/mL) concentration; type: functional, Heart; how it was run: as §4
Rattus norvegicus [11] = assay: Compound was tested for antagonism of Ventricular Fibrilloflutter (VF) evoked by coronary artery ligation in the rat measured at 0.05 mg/kg dose; type: functional, Heart; how it was run: as §3
Cavia porcellus [12] = species on record: Cavia porcellus; assay: Compound was tested for antiarrhythmic activity expressed as resting membrane potential (RMP) in guinea pig atria at 1(ug/mL) concentration; type: functional; conditions: Heart; how it was run: as §4
Cavia porcellus [13] = species on record: Cavia porcellus; assay: Compound was tested for antiarrhythmic activity (time taken to reach 50% repolarization) in guinea pig atria at 4(ug/mL) concentration; type: functional, Heart; how it was run: as §4
Cavia porcellus [14] = species on record: Cavia porcellus; assay: Compound was tested for antiarrhythmic activity expressed as action potential height (AP) in guinea pig atria at 2(ug/mL) concentration; type: functional, Heart; how it was run: as §4
Cavia porcellus [15] = species on record: Cavia porcellus; assay: Compound was tested for antiarrhythmic activity (maximum rate of phase 0 depolarization- MRD) in guinea pig atria at 2(ug/mL) concentration; type: functional, Heart; how it was run: as §4
Cavia porcellus [16] = species on record: Cavia porcellus; assay: Compound was tested for antiarrhythmic activity expressed as action potential height (AP) in guinea pig atria at 4(ug/mL) concentration; type: functional, Heart; how it was run: as §4
Cavia porcellus [17] = species on record: Cavia porcellus; assay: Compound was tested for antiarrhythmic activity expressed as action potential height (AP) in guinea pig atria at 1(ug/mL) concentration; type: functional, Heart; how it was run: as §4
Cavia porcellus [18] = species on record: Cavia porcellus; assay: Compound was tested for antiarrhythmic activity (maximum rate of phase 0 depolarization- MRD) in guinea pig atria at 4(ug/mL) concentration; type: functional, Heart; how it was run: as §4
Cavia porcellus [19] = species on record: Cavia porcellus; assay: Compound was tested for antiarrhythmic activity (time taken to reach 90% repolarization) in guinea pig atria at 1(ug/mL) concentration; type: functional, Heart; how it was run: as §4
Rattus norvegicus [20] = assay: Compound was tested for antagonism of Ventricular Fibrilloflutter (VF) evoked by coronary artery ligation in the rat measured at 0.1 mg/kg dose; type: functional, Heart; how it was run: as §3
Cavia porcellus [21] = species on record: Cavia porcellus; assay: Compound was tested for antiarrhythmic activity (time taken to reach 50% repolarization) in guinea pig atria at 1(ug/mL) concentration; type: functional, Heart; how it was run: as §4
Cavia porcellus [22] = species on record: Cavia porcellus; assay: Compound was tested for antiarrhythmic activity (maximum rate of phase 0 depolarization- MRD) in guinea pig atria at 1(ug/mL) concentration; type: functional, Heart; how it was run: as §4
Rattus norvegicus [23] = assay: Compound was tested for antagonism of Ventricular Fibrilloflutter (VF) evoked by coronary artery ligation in the rat measured at 0.02 mg/kg dose; type: functional, Heart; how it was run: as §3
Cavia porcellus [24] = species on record: Cavia porcellus; assay: Compound was tested for antiarrhythmic activity (time taken to reach 50% repolarization) in guinea pig atria at 2(ug/mL) concentration; type: functional, Heart; how it was run: as §4
Cavia porcellus [25] = species on record: Cavia porcellus; assay: Compound was tested for antiarrhythmic activity expressed as resting membrane potential (RMP) in guinea pig atria at 4(ug/mL) concentration; type: functional; conditions: Heart; how it was run: as §4
Cavia porcellus [26] = species on record: Cavia porcellus; assay: Compound was tested for antiarrhythmic activity expressed as resting membrane potential (RMP) in guinea pig atria at 2(ug/mL) concentration; type: functional; conditions: Heart; how it was run: as §4
Rattus norvegicus [27] = assay: Effect on heart rate 1 min post isoprenaline induced tachycardia in the anesthetized rat at 0.2 mg/kg dose.; type: functional; how it was run: as §1
Rattus norvegicus [28] = assay: Effect on heart rate before isoprenaline induced tachycardia in the anesthetized rat at 0.2 mg/kg dose; type: functional; how it was run: as §1
Rattus norvegicus [29] = assay: Compound that antagonized arrhythmias evoked by coronary artery ligation in the rat was measured at 0.2 mg/kg dose; type: functional; how it was run: as §3
Rattus norvegicus [30] = assay: Compound was tested for antagonism of Ventricular Fibrilloflutter (VF) evoked by coronary artery ligation in the rat measured at 0.2 mg/kg dose; type: functional, Heart; how it was run: as §3

CCCNCC(O)COc1ccccc1C(=O)CCc1ccccc1 (configuration not stated) [PROPAFENONE]
Heart rate (Rattus norvegicus [1]): 443 beats min-1
Heart rate (Rattus norvegicus [2]): 445 beats min-1
ED50 (Rattus norvegicus [3]): 0.7 mg/kg
Heart rate (Rattus norvegicus [4]): 391 beats min-1
Increase (Rattus norvegicus [5]): 13.8%
EC25 (Cavia porcellus [6]): 1.85 µg/mL (≈ 5.42 µM)
ED50 (Mus musculus): 24.3 mg/kg
Change (Rattus norvegicus [7]): -11.7%

CNC1[C@H](O)C[C@H]2[C@@H]3CCc4cc(O)ccc4[C@H]3CC[C@]12C (some centres not stated)
APD90 (Cavia porcellus [8]): 80.2 ms
ED50 (Rattus norvegicus [9]): 0.04 mg/kg
APD90 (Cavia porcellus [10]): 80.6 ms
VF (Rattus norvegicus [11]): 33%
RMP (Cavia porcellus [12]): 72.8 mV
APD50 (Cavia porcellus [13]): 44.5 ms
AP (Cavia porcellus [14]): 86.3 mV
MRD (Cavia porcellus [15]): 86.5 V s-1
AP (Cavia porcellus [16]): 81.5 mV
AP (Cavia porcellus [17]): 85.8 mV
MRD (Cavia porcellus [18]): 62.4 V s-1
APD90 (Cavia porcellus [19]): 83.6 ms
VF (Rattus norvegicus [20]): 17%
EC25 (Cavia porcellus [6]): 1.67 µg/mL (≈ 5.54 µM)
APD50 (Cavia porcellus [21]): 49.2 ms
MRD (Cavia porcellus [22]): 98.4 V s-1
VF (Rattus norvegicus [23]): 83%
ED50 (Mus musculus): 5.9 mg/kg
APD50 (Cavia porcellus [24]): 45.5 ms
RMP (Cavia porcellus [25]): 72.1 mV
RMP (Cavia porcellus [26]): 75.8 mV

CNC1[C@H](O)C[C@H]2[C@@H]3CCc4cc(OC(C)=O)ccc4[C@H]3CC[C@]12C (some centres not stated)
Heart rate (Rattus norvegicus [27]): 392 beats min-1
Heart rate (Rattus norvegicus [28]): 403 beats min-1
ED50 at 0.2 mg/kg (Rattus norvegicus [29]): < 0.2 mg/kg
Increase (Rattus norvegicus [5]): 9.2%
EC25 (Cavia porcellus [6]): 5.06 µg/mL (≈ 14.7 µM)
VF (Rattus norvegicus [30]): 29%
ED50 (Mus musculus): 9 mg/kg
Change (Rattus norvegicus [7]): -10.9%
